What was measured:
[1] = Half life period was measured at 7.4 pH from d[acid]/dt.; type: ADME; settings: pH 7.4
In short: (§1)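 Chemical hydrolysis in 0.5 M potassium phosphate, pH 7.4, 37 °C. Rate was followed by appearance of the acid product or loss of the quaternary salt. Where salt contained amine hydrochloride, initial concentration was taken from final acid after complete hydrolysis. Half-life was estimated from both where resolved.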

[2] = Half life period was measured at 37 degree C in dog plasma from d[quant]/dt.; type: ADME, Canis lupus familiaris
In short: (§2)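 Fresh dog blood was centrifuged and the upper layer filtered through 0.8 and 0.2 µm membranes. 2 mL plasma samples with gentisic acid internal standard were incubated. 5 µL aliquots taken at intervals were assayed against acid standard curves in methanol. Rates came from acid appearance or quaternary salt loss.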

Canis familiaris [3] = species: Canis familiaris; assay: The hydrolytic kinetics expressed as Kobs was measured in dog plasma at 37 degree C; type: ADME, Canis lupus familiaris; in short: as §2
Cavia porcellus [4] = species: Cavia porcellus; assay: Anticholinergic activity was measured by the guinea pig ileum test; c = NA means no activity found at the doses used.; type: functional
In short: (§3)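 Guinea pig whole ileum strips in McEwan's solution, gassed with O2/CO2 95:5, 37 °C organ bath, 1 g tension. Cumulative acetylcholine concentration-response curves were run to constancy, then repeated after 15–20 min equilibration with increasing antagonist concentrations. Mean curves gave dose ratios, from which competitive antagonism and pA2 were derived.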

[5] = Cholinergic potency was expressed in terms of relative activity vs acetylcholine.; type: functional
Felis catus [6] = species: Felis catus; assay: acetylcholine antagonist effect of compound on cat blood pressure at concentration 5.7*10e-8 in 13 min; type: functional
In short: (§4)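 Adult cats under ip α-chloralose (80 mg/kg) plus pentobarbitone (6 mg/kg), bilaterally vagotomized and artificially respired. Carotid blood pressure was recorded. An iv acetylcholine dose giving 70–80% of maximal vasodepressor response was used. After iv test drug, acetylcholine responses were checked at 1 min and then every 2–3 min and expressed as % of control. Doses were given in mol/kg, escalating after recovery.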

Felis catus [7] = assay: acetylcholine antagonist effect of compound on cat blood pressure at concentration 5.7*10e-8 mol/kg in 1 min; type: functional; in short: as §4
Felis catus [8] = species: Felis catus; assay: acetylcholine antagonist effect of compound on cat blood pressure at concentration 5.4*10e-8 in 33 min
Canis familiaris [9] = species: Canis familiaris; assay: The hydrolytic kinetics expressed as Kobs was measured in dog plasma at 36 degree C; type: ADME, Canis lupus familiaris; in short: as §2
Felis catus [10] = species: Felis catus; assay: acetylcholine antagonist effect of compound on cat blood pressure at concentration 5.4*10e-8 in 28 min
[11] = The hydrolytic kinetics expressed as Kobs was measured at 7.4 pH at 37 degree C; type: ADME; settings: pH 7.4; in short: as §1
Felis catus [12] = species: Felis catus; assay: acetylcholine antagonist effect of compound on cat blood pressure at concentration 5.7*10e-9 in 2 min; type: functional
In short: (§5)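 Adult cats anesthetized ip with α-chloralose (80 mg/kg) plus sodium pentobarbitone (6 mg/kg), bilaterally vagotomized, artificially respired. Carotid arterial pressure recorded. Drugs given iv via brachial vein. Acetylcholine dose giving 70-80% of maximal vasodepressor response used throughout. Test drug injected, acetylcholine response checked 1 min later, then every ~2-3 min. Value is % of control vasodepressor response to acetylcholine.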

Felis catus [13] = species: Felis catus; assay: acetylcholine antagonist effect of compound on cat blood pressure at concentration 5.7*10e-8 in 18 min; type: functional; in short: as §4
[14] = The hydrolytic kinetics expressed as Kobs was measured at 9.4 pH at 36 degree C; type: ADME; settings: pH 9.4
In short: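 Hydrolysis in 0.1 M sodium carbonate-bicarbonate, pH 9.4, ionic strength 0.5 (NaCl added), 36 °C. Kobsd was followed from the rate of acid formation.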

Felis catus [15] = species: Felis catus; assay: acetylcholine antagonist effect of compound on cat blood pressure at concentration 5.4*10e-8 in 44 min
Felis catus [16] = species: Felis catus; assay: acetylcholine antagonist effect of compound on cat blood pressure at concentration 5.7*10e-8 in 23 min; type: functional; in short: as §4
Felis catus [17] = species: Felis catus; assay: acetylcholine antagonist effect of compound on cat blood pressure at concentration 5.4*10e-8 in 2 min
Felis catus [18] = species: Felis catus; assay: acetylcholine antagonist effect of compound on cat blood pressure at concentration 5.4*10e-8 in 38 min
Cavia porcellus [19] = species: Cavia porcellus; assay: Anticholinergic activity was measured by the guinea pig ileum test; c = NA means no activity found at the doses used; type: functional; settings: read-out: pA2 (converted); in short: as §3
Felis catus [20] = species: Felis catus; assay: acetylcholine antagonist effect of compound on cat blood pressure at concentration 5.7*10e-9 in 7 min; type: functional; in short: as §5
Felis catus [21] = species: Felis catus; assay: acetylcholine antagonist effect of compound on cat blood pressure at concentration 5.7*10e-8 in 5 min; type: functional; in short: as §5
Felis catus [22] = species: Felis catus; assay: acetylcholine antagonist effect of compound on cat blood pressure at concentration 5.7*10e-9 in 1 min; type: functional; in short: as §5
Felis catus [23] = species: Felis catus; assay: acetylcholine antagonist effect of compound on cat blood pressure at concentration 5.7*10e-8 in 9 min; type: functional; in short: as §5
Cavia porcellus [24] = species: Cavia porcellus; assay: Antihistamine activity was measured by the guinea pig ileum test; c = NA means no activity found at the doses used; type: functional
In short: (§6)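 Guinea pig ileum strips, McEwan's solution, Carbogen, 37 °C, 1 g tension. Cumulative histamine concentration-response curves were recorded before and after 15–20 min equilibration with rising antagonist concentrations. pA2 came from dose ratios of mean curves.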

Felis catus [25] = species: Felis catus; assay: acetylcholine antagonist effect of compound on cat blood pressure at concentration 5.7*10e-9 in 4 min; type: functional; in short: as §5
Cavia porcellus [26] = species: Cavia porcellus; assay: Antihistamine activity was measured by the guinea pig ileum test.; type: functional; settings: Cavia porcellus, Ileum; read-out: pA2 (converted); in short: as §6
[27] = Half life period was measured at 7.4 pH from d[quant]/dt.; type: ADME; settings: pH 7.4; in short: as §1
Cavia porcellus [28] = species: Cavia porcellus; assay: Anticholinergic activity was measured by the guinea pig ileum test.; type: functional; settings: Cavia porcellus, Ileum; read-out: pA2 (converted); in short: as §3
Cavia porcellus [29] = species: Cavia porcellus; assay: Antihistamine activity was measured by the guinea pig ileum test; c = NA means no activity found at the doses used.; type: functional; in short: as §6
[30] = Cholinergic potency was expressed in terms of relative activity vs acetylcholine; c = NA means no activity found at the doses used.; type: functional
Cavia porcellus [31] = species: Cavia porcellus; assay: Anticholinergic activity was measured by the guinea pig ileum test; NA means no activity found at the doses used; type: functional; in short: as §3
[32] = Cholinergic potency was expressed in terms of relative activity vs acetylcholine; NA means no activity found at the doses used.; type: functional
Sus scrofa [33] = species: Sus scrofa; assay: The hydrolytic kinetics expressed as Kobs was measured in […] at 37 degree C; type: ADME; settings: pig
In short: (§7)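 Hog liver carboxylesterase (EC 3.1.1.1), 2.4 units, with substrate at 5.6×10^-3 mol L-1 in 0.5 M potassium phosphate pH 7.4 containing gentisate internal standard, 37 °C. Rate was taken from acid formation.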

Sus scrofa [34] = species: Sus scrofa; assay: Half life period was measured at 37 degree C in […] from d[acid]/dt.; type: ADME; settings: pig, in vitro; in the assay text read “esterase” for “plasma”; in short: as §7

C[N+]1(COC(=O)Cc2ccccc2)CCOCC1.[Cl-]
half-life [1]: 8 h
half-life [2]: 4 h
K obs (Canis familiaris [3]): 1.73 min⁻¹

CCC(C)C(=O)OC[N+]12CCC(CC1)CC2 (configuration not stated)
pA2 (Cavia porcellus [4]): No activity
Activity [5]: 1

C[N+]1(COC(=O)C(c2ccccc2)C2CCCC2)CCCC1.[Cl-] (configuration not stated)
Response (Felis catus [6]): 31%
Response (Felis catus [7]): 0%
Response (Felis catus [8]): 81%
K obs (Canis familiaris [9]): 0.00144 min⁻¹
half-life [1]: 20 h
Response (Felis catus [10]): 69%
half-life [2]: 6.5 h
K obs [11]: 0.000578 min⁻¹
Response (Felis catus [12]): 0%
Response (Felis catus [13]): 63%
K obs [14]: 0.139 min⁻¹
Response (Felis catus [15]): 88%
Response (Felis catus [16]): 63%
Response (Felis catus [17]): 0%
Response (Felis catus [18]): 88%
K obs (Canis familiaris [3]): 0.00168 min⁻¹
Kb (Cavia porcellus [19]): 3.98 nM
Response (Felis catus [20]): 100%
Response (Felis catus [21]): 0%
Response (Felis catus [22]): 0%
Response (Felis catus [23]): 0%
pA2 (Cavia porcellus [24]): No activity
Response (Felis catus [25]): 67%
Activity [5]: No activity

CCC(C(=O)OC[n+]1ccn(C)c1)c1ccccc1.[Cl-] (configuration not stated)
half-life [1]: 5.7 h
Kb (Cavia porcellus [26]): 1260 nM
half-life [27]: 6 h
Kb (Cavia porcellus [28]): 1260 nM

CC[N+](CC)(CC)COC(=O)C(c1ccccc1)C1CCCC1 (configuration not stated) [listing 1 of 2 here]
pA2 (Cavia porcellus [29]): No activity
Activity [30]: No activity

C[N+]1(COC(=O)C23CC4CC(CC(C4)C2)C3)CCCC1
Kb (Cavia porcellus [28]): 126 nM

CC1CCC[N+]1(C)COC(=O)C1(c2ccccc2)CC1.[Cl-] (configuration not stated)
half-life [1]: 21 h
K obs [11]: 0.00055 min⁻¹
Kb (Cavia porcellus [26]): 575 nM
Kb (Cavia porcellus [28]): 251 nM

CC[N+](CC)(COC(=O)C(C)(C)C)CC(=O)Nc1c(C)cccc1C
pA2 (Cavia porcellus [4]): No activity
Activity [5]: 1

C[N+]1(C2OC(=O)c3ccccc32)CCCC1 (configuration not stated)
pA2 (Cavia porcellus [31]): No activity
Activity [32]: No activity

CCC(C)C(=O)OC[N+]1(C)CCCC1C (configuration not stated)
Activity [30]: No activity
Kb (Cavia porcellus [28]): 12600 nM

CCC(C(=O)OC[N+](CC)(CC)CC)c1ccccc1.[Cl-] (configuration not stated)
K obs (Sus scrofa [33]): 0.00542 min⁻¹
half-life [1]: 2.6 h
half-life [2]: 1.4 h
T1/2 (Sus scrofa [34]): 2.1 h
Kb (Cavia porcellus [26]): 316 nM
half-life [27]: 2.5 h
K obs (Canis familiaris [3]): 0.00815 min⁻¹
Kb (Cavia porcellus [28]): 251 nM

CC[N+](CC)(CC)COC(=O)C(c1ccccc1)C1CCCC1 (configuration not stated) [listing 2 of 2 here]
Kb (Cavia porcellus [26]): 50.1 nM
Kb (Cavia porcellus [28]): 3.16 nM

CC[N+](CC)(CC)COC(C)=O
pA2 (Cavia porcellus [4]): No activity
